Consider twelve compounds from ChEMBL document CHEMBL2311421, “Synthesis, crystal structure and antidiabetic activity of substituted (E)-3-(Benzo [d]thiazol-2-ylamino) phenylprop-2-en-1-one” (Eur J Med Chem, 2013).

The nature of assay [1]: Inhibition of Swiss mouse liver glucosidase. The method, boiled down:
(§1)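 Enzyme source: tissue homogenates of pancreas, liver or small intestine from 12 h-starved 10-week-old male Swiss mice (20 g), made 1:10 w/v in ice-cold 10 mM phosphate buffer with 6 mM NaCl plus protease inhibitors. Spun at 10,000 rpm for 10 min; supernatant diluted to A280 0.4. Assayed as for amylase. IC50 from mean of n = 3.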

Assay [2] is described as follows: Inhibition of Swiss mouse intestinal glucosidase. The method, boiled down: as §1
A short description of assay [3]: Inhibition of Swiss mouse pancreatic glucosidase. The method, boiled down:
as §1

In another assay the target is T1, Pancreatic alpha-amylase (Sus scrofa, UniProt P00690).
T1 sequence (P00690 whole entry): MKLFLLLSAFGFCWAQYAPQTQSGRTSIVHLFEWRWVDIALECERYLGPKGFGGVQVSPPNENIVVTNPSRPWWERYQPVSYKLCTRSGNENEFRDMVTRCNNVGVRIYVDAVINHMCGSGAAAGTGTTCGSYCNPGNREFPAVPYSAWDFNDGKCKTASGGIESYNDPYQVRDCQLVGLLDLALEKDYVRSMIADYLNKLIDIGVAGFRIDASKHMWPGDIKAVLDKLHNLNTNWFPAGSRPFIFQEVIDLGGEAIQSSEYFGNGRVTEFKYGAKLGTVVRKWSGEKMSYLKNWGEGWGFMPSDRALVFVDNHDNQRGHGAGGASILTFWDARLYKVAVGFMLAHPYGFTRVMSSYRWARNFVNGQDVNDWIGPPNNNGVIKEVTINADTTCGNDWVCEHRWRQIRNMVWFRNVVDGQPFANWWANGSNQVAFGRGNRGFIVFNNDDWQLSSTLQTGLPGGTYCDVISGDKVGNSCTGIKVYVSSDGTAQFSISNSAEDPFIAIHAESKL
Description: Inhibition of pig pancreatic alpha-amylase by Bernfeld method.

`CCOc1ccc2nc(N/C(=C\C(=O)c3ccc(C)cc3)SC)sc2c1`: the IC50 in assay [1] (read-out: IC50) was determined as 24.2 µM; in assay [2] (read-out: IC50), 23.5 µM; in assay [3], 19.9 µM; on Pancreatic alpha-amylase, 18.9 µM.
Consider `CCOc1ccc2nc(N/C(=C\C(=O)c3ccc(Br)cc3)SC)sc2c1`, for which the IC50 is 15.7 µM in assay [1] (read-out: IC50), 31.9 µM in assay [2] (read-out: IC50), 20.9 µM in assay [3] and 15.9 µM on Pancreatic alpha-amylase.
On to `CS/C(=C/C(=O)c1ccc(Br)cc1)Nc1nc2ccccc2s1`, for which the 50% inhibitory concentration (IC50) amounted to 15.4 µM in assay [1] (read-out: IC50), 45.3 µM in assay [2] (read-out: IC50), 21.7 µM in assay [3] and 17.8 µM against Pancreatic alpha-amylase.
As to `CCOc1ccc2nc(N/C(=C\C(=O)c3ccccc3)SC)sc2c1`, the IC50 result in assay [1] was “Not Active”; in assay [2], “Not Active”; in assay [3], 18 µM; at Pancreatic alpha-amylase, 16.3 µM.
On to `CS/C(=C/C(=O)c1ccc(Br)cc1)Nc1nc2cc(C)c(C)cc2s1`, for which the IC50 amounted to 16.7 µM in assay [1] (read-out: IC50), 25.9 µM in assay [2] (read-out: IC50), 24.7 µM in assay [3] and 16.9 µM against Pancreatic alpha-amylase.
In the case of `CS/C(=C/C(=O)c1ccc(Cl)cc1)Nc1nc2ccccc2s1`, the IC50 was found to be 15 µM in assay [1] (read-out: IC50), 44.5 µM in assay [2] (read-out: IC50), 32.4 µM in assay [3] and 20.3 µM on Pancreatic alpha-amylase.
For `CCOc1ccc2nc(N/C(=C\C(=O)c3ccc(Cl)cc3)SC)sc2c1`, the IC50 came to 17.4 µM in assay [1] (read-out: IC50), 14.7 µM in assay [2] (read-out: IC50), 26.5 µM in assay [3] and 17.9 µM against Pancreatic alpha-amylase.
Regarding `CS/C(=C/C(=O)c1ccc(F)cc1)Nc1nc2ccccc2s1`, the IC50 in assay [1] (read-out: IC50) is 21.7 µM; in assay [2] (read-out: IC50) it was 32.1 µM; in assay [3], 33.6 µM; against Pancreatic alpha-amylase it was 19.9 µM.
Take `CCOc1ccc2nc(N/C(=C\C(=O)c3ccc(F)cc3)SC)sc2c1`: the IC50 in assay [1] (read-out: IC50) turned out to be 24.2 µM; in assay [2] (read-out: IC50), 49.4 µM; in assay [3] it was 23.5 µM; against Pancreatic alpha-amylase it was 18.4 µM.
In the same order, the values of `CCOc1ccc2nc(N/C(=C\C(=O)c3ccc(OC)cc3)SC)sc2c1` are 21.4 µM, 29.3 µM, 23.2 µM and 18.6 µM.
Consider `CS/C(=C/C(=O)c1ccc(C)cc1)Nc1nc2ccccc2s1`, for which the IC50 in assay [1] (read-out: IC50) came out at 22.5 µM; in assay [2] (read-out: IC50), 30 µM; in assay [3], 26.9 µM; against Pancreatic alpha-amylase, 20.6 µM.
Turning to `C[C@H]1O[C@H](O[C@H]2[C@H](O)[C@@H](O)[C@@H](O[C@H]3[C@H](O)[C@@H](O)C(O)O[C@@H]3CO)O[C@@H]2CO)[C@H](O)[C@@H](O)[C@@H]1N[C@H]1C=C(CO)[C@@H](O)[C@H](O)[C@H]1O` (some centres not stated) [ACARBOSE], the IC50 in assay [1] (read-out: IC50) was above 100 µM; in assay [2] it was “Not Active”; in assay [3], above 100 µM.

By IC50 is commonly meant the midpoint of a concentration-inhibition curve.
